Measurements published in ChEMBL document CHEMBL2406932, “Heteroaromatic and aniline derivatives of piperidines as potent ligands for vesicular acetylcholine transporter” (J Med Chem, 2013).

Columns and labels:
[1] = tested on: Blood; assay: Biodistribution in Sprague-Dawley rat blood at 350 uCi, iv after 5 mins; type: ADME, organism-based; details: in vivo
[2] = tested on: Heart; assay: Biodistribution in Sprague-Dawley rat heart at 350 uCi, iv after 5 mins; type: ADME, organism-based; details: in vivo
[3] = tested on: Lung; assay: Biodistribution in Sprague-Dawley rat lung at 350 uCi, iv after 5 mins; type: ADME, organism-based; details: in vivo
[4] = tested on: Liver; assay: Biodistribution in Sprague-Dawley rat liver at 350 uCi, iv after 5 mins; type: ADME, organism-based; details: in vivo
[5] = tested on: Muscle tissue; assay: Biodistribution in Sprague-Dawley rat muscle at 350 uCi, iv after 5 mins; type: ADME, organism-based; details: in vivo
[6] = tested on: Rattus norvegicus; assay: Biodistribution in Sprague-Dawley rat fat at 350 uCi, iv after 5 mins; type: ADME, organism-based, Adipose tissue; details: in vivo
[7] = tested on: Pancreas; assay: Biodistribution in Sprague-Dawley rat pancreas at 350 uCi, iv after 5 mins; type: ADME, organism-based; details: in vivo
[8] = tested on: Spleen; assay: Biodistribution in Sprague-Dawley rat spleen at 350 uCi, iv after 5 mins; type: ADME, organism-based; details: in vivo
[9] = tested on: Kidney; assay: Biodistribution in Sprague-Dawley rat kidney at 350 uCi, iv after 5 mins; type: ADME, organism-based; details: in vivo
[10] = tested on: Brain; assay: Biodistribution in Sprague-Dawley rat brain at 350 uCi, iv after 5 mins; type: ADME, organism-based; details: in vivo
[11] = tested on: Blood; assay: Biodistribution in Sprague-Dawley rat blood at 350 uCi, iv after 30 mins; type: ADME, organism-based; details: in vivo, 0.5 h
[12] = tested on: Heart; assay: Biodistribution in Sprague-Dawley rat heart at 350 uCi, iv after 30 mins; type: ADME, organism-based; details: in vivo, 0.5 h
[13] = tested on: Lung; assay: Biodistribution in Sprague-Dawley rat lung at 350 uCi, iv after 30 mins; type: ADME, organism-based; details: in vivo, 0.5 h
[14] = tested on: Muscle tissue; assay: Biodistribution in Sprague-Dawley rat muscle at 350 uCi, iv after 30 mins; type: ADME, organism-based; details: in vivo, 0.5 h
[15] = tested on: Rattus norvegicus; assay: Biodistribution in Sprague-Dawley rat fat at 350 uCi, iv after 30 mins; type: ADME, organism-based, Adipose tissue; details: in vivo, 0.5 h
[16] = tested on: Pancreas; assay: Biodistribution in Sprague-Dawley rat pancreas at 350 uCi, iv after 30 mins; type: ADME, organism-based; details: in vivo, 0.5 h
[17] = tested on: Spleen; assay: Biodistribution in Sprague-Dawley rat spleen at 350 uCi, iv after 30 mins; type: ADME, organism-based; details: in vivo, 0.5 h
[18] = tested on: Kidney; assay: Biodistribution in Sprague-Dawley rat kidney at 350 uCi, iv after 30 mins; type: ADME, organism-based; details: in vivo, 0.5 h
[19] = tested on: Brain; assay: (§1) Biodistribution in Sprague-Dawley rat brain at 350 uCi, iv after 30 mins; type: ADME, organism-based; details: in vivo, 0.5 h
[20] = tested on: Liver; assay: Biodistribution in Sprague-Dawley rat liver at 350 uCi, iv after 30 mins; type: ADME, organism-based; details: in vivo, 0.5 h
[21] = tested on: Blood; assay: Biodistribution in Sprague-Dawley rat blood at 350 uCi, iv after 30 mins in presence of cyclosporin A; type: ADME, organism-based; details: in vivo, 0.5 h
[22] = tested on: Heart; assay: Biodistribution in Sprague-Dawley rat heart at 350 uCi, iv after 30 mins in presence of cyclosporin A; type: ADME, organism-based; details: in vivo, 0.5 h
[23] = tested on: Lung; assay: Biodistribution in Sprague-Dawley rat lung at 350 uCi, iv after 30 mins in presence of cyclosporin A; type: ADME, organism-based; details: in vivo, 0.5 h
[24] = tested on: Liver; assay: Biodistribution in Sprague-Dawley rat liver at 350 uCi, iv after 30 mins in presence of cyclosporin A; type: ADME, organism-based; details: in vivo, 0.5 h
[25] = tested on: Muscle tissue; assay: Biodistribution in Sprague-Dawley rat muscle at 350 uCi, iv after 30 mins in presence of cyclosporin A; type: ADME, organism-based; details: in vivo, 0.5 h
[26] = tested on: Rattus norvegicus; assay: Biodistribution in Sprague-Dawley rat fat at 350 uCi, iv after 30 mins in the presence of cyclosporin A; type: ADME, organism-based, Adipose tissue; details: in vivo, 0.5 h
[27] = tested on: Pancreas; assay: Biodistribution in Sprague-Dawley rat pancreas at 350 uCi, iv after 30 mins in the presence of cyclosporin A; type: ADME, organism-based; details: in vivo, 0.5 h
[28] = tested on: Spleen; assay: Biodistribution in Sprague-Dawley rat spleen at 350 uCi, iv after 30 mins in the presence of cyclosporin A; type: ADME, organism-based; details: in vivo, 0.5 h
[29] = tested on: Kidney; assay: Biodistribution in Sprague-Dawley rat kidney at 350 uCi, iv after 30 mins in the presence of cyclosporin A; type: ADME, organism-based; details: in vivo, 0.5 h
[30] = tested on: Brain; assay: Biodistribution in Sprague-Dawley rat brain at 350 uCi, iv after 30 mins in the presence of cyclosporin A; type: ADME, organism-based; details: in vivo, 0.5 h
[31] = tested on: Cerebellum; assay: Biodistribution in Sprague-Dawley rat cerebellum at 350 uCi, iv after 30 mins; type: ADME, organism-based; details: in vivo, 0.5 h
[32] = tested on: Striatum; assay: Biodistribution in Sprague-Dawley rat striatum at 350 uCi, iv after 30 mins; type: ADME, organism-based; details: in vivo, 0.5 h
[33] = tested on: Rattus norvegicus; assay: Biodistribution in Sprague-Dawley rat brain stem at 350 uCi, iv after 30 mins; type: ADME, organism-based; details: in vivo, 0.5 h
[34] = tested on: Cortex; assay: Biodistribution in Sprague-Dawley rat cortex at 350 uCi, iv after 30 mins; type: ADME, organism-based; details: in vivo, 0.5 h
[35] = tested on: Thalamus; assay: Biodistribution in Sprague-Dawley rat thalamus at 350 uCi, iv after 30 mins; type: ADME, organism-based; details: in vivo, 0.5 h
[36] = tested on: Hippocampus; assay: Biodistribution in Sprague-Dawley rat hippocampus at 350 uCi, iv after 30 mins; type: ADME, organism-based; details: in vivo, 0.5 h
[37] = tested on: Brain; assay: as §1; type: ADME, organism-based; details: in vivo, 0.5 h; remark: listed apart in the source
[38] = tested on: Cerebellum; assay: Biodistribution in Sprague-Dawley rat cerebellum at 350 uCi, iv after 30 mins in presence of cyclosporin A; type: ADME, organism-based; details: in vivo, 0.5 h
[39] = tested on: Striatum; assay: Biodistribution in Sprague-Dawley rat striatum at 350 uCi, iv after 30 mins in presence of cyclosporin A; type: ADME, organism-based; details: in vivo, 0.5 h
[40] = tested on: Rattus norvegicus; assay: Biodistribution in Sprague-Dawley rat brain stem at 350 uCi, iv after 30 mins in presence of cyclosporin A; type: ADME, organism-based; details: in vivo, 0.5 h
[41] = tested on: Cortex; assay: Biodistribution in Sprague-Dawley rat cortex at 350 uCi, iv after 30 mins in presence of cyclosporin A; type: ADME, organism-based; details: in vivo, 0.5 h
[42] = tested on: Thalamus; assay: Biodistribution in Sprague-Dawley rat thalamus at 350 uCi, iv after 30 mins in presence of cyclosporin A; type: ADME, organism-based; details: in vivo, 0.5 h
[43] = tested on: Hippocampus; assay: Biodistribution in Sprague-Dawley rat hippocampus at 350 uCi, iv after 30 mins in presence of cyclosporin A; type: ADME, organism-based; details: in vivo, 0.5 h
[44] = tested on: Brain; assay: Biodistribution in Sprague-Dawley rat brain at 350 uCi, iv after 30 mins in presence of cyclosporin A; type: ADME, organism-based; details: in vivo, 0.5 h
[45] = Biodistribution in cynomolgus monkey striatum at 5 to 7 mCi, iv up to 100 mins by microPET analysis; type: ADME, organism-based, Macaca fascicularis; details: in vivo
In short: (§2)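 Male cynomolgus monkeys (4–6 kg) were fasted 12 h, induced with ketamine (10 mg/kg) and glycopyrrolate (0.13 mg/kg) i.m., intubated and kept on 0.75–2.0% isoflurane. After attenuation-correction transmission scans, 5–7 mCi of tracer was given via venous catheter and a 100 min dynamic microPET scan was acquired. MRI-coregistered regions of interest yielded time-activity curves; n = 3.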

[46] = Biodistribution in cynomolgus monkey striatum at 5 to 7 mCi, iv after 10 mins by microPET analysis; type: ADME, organism-based, Macaca fascicularis; details: in vivo; in short: as §2
[47] = tested on: Brain; assay: Ratio of drug uptake in Sprague-Dawley rat brain in absence of cyclosporin A to drug uptake in Sprague-Dawley rat brain in presence of cyclosporin A; type: ADME, tissue-based; details: in vivo
In short: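 Cyclosporine A (Sandimmune diluted 1:1 with saline) was given i.v. at 25 mg/kg 30 min before the radioligand. Rats were euthanized 30 min after tracer injection. Groups were compared with controls by Student t test (n=4).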

[48] = target: Sigma non-opioid intracellular receptor 1 (Cavia porcellus, UniProt Q60492); assay: Displacement of (+)- [3H]pentazocine from sigma 1 receptor expressed in guinea pig brain membrane homogenates by scintillation counting analysis; type: cell membranes
[49] = target: T1, Vesicular acetylcholine transporter (Homo sapiens, UniProt Q16572); assay: Displacement of (-)-[3H]vesamicol from human VAChT expressed in rat PC12 cell membrane after 20 hrs; type: cell membranes, PC-12
T1 sequence (Q16572 whole entry): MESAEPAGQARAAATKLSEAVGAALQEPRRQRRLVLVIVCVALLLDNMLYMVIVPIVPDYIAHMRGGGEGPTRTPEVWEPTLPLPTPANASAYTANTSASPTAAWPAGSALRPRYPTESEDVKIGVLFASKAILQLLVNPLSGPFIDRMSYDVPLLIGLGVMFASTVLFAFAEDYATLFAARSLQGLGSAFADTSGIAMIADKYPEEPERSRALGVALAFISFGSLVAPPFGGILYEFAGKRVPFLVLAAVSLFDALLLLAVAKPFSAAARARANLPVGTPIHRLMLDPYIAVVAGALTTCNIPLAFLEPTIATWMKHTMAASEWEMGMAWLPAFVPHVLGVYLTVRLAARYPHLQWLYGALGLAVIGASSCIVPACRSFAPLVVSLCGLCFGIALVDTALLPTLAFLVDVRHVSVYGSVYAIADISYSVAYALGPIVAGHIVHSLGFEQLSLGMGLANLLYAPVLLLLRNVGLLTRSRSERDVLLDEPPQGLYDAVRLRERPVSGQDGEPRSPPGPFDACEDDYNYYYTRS

[50] = Displacement of [3H]DTG from sigma 2 receptor in rat liver membrane homogenates after 120 mins by scintillation counting analysis; type: cell membranes
In short: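 Rat liver membrane homogenate (~300 µg protein) with ~5 nM [3H]DTG plus 1 µM (+)-pentazocine to block sigma-1 sites, 120 min at room temperature, pH 7.4 Tris buffer. Nonspecific binding taken with 10 µM haloperidol. Filtration and scintillation counting.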

[51] = tested on: Macaca fascicularis; assay: Ratio of drug level in cynomolgus monkey […] at 5 to 7 mCi, iv after 70 mins; details: in vivo

Sequence of Sigma non-opioid intracellular receptor 1 (Q60492 whole entry): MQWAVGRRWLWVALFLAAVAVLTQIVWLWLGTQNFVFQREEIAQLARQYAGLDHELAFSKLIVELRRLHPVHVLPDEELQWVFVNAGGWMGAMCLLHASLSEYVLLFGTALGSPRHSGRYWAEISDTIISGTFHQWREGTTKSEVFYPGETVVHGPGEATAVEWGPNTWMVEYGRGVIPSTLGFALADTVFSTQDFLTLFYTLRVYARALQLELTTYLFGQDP

Structure (SMILES): [11CH3]Nc1ccc(C(=O)C2CCN([C@H]3Cc4ccccc4C[C@@H]3O)CC2)cc1
- Drug uptake [1]: 0.34 % ID/g
- Drug uptake [2]: 0.49 % ID/g
- Drug uptake [3]: 1.77 % ID/g
- Drug uptake [4]: 3.45 % ID/g
- Drug uptake [5]: 0.22 % ID/g
- Drug uptake [6]: 0.18 % ID/g
- Drug uptake [7]: 0.89 % ID/g
- Drug uptake [8]: 1.19 % ID/g
- Drug uptake [9]: 1.47 % ID/g
- Drug uptake [10]: 0.57 % ID/g
- Drug uptake [11]: Active
- Drug uptake [12]: Active
- Drug uptake [13]: Active
- Drug uptake [14]: Active
- Drug uptake [15]: Active
- Drug uptake [16]: Active
- Drug uptake [17]: Active
- Drug uptake [18]: Active
- Drug uptake [19]: Active
- Drug uptake [20]: 2.44 % ID/g
- Drug uptake [21]: Active
- Drug uptake [22]: Active
- Drug uptake [23]: Active
- Drug uptake [24]: Active
- Drug uptake [25]: Active
- Drug uptake [26]: Active
- Drug uptake [27]: Active
- Drug uptake [28]: Active
- Drug uptake [29]: 1.21 % ID/g
- Drug uptake [30]: Active
- Drug uptake [31]: 0.157 % ID/g
- Drug uptake [32]: 0.593 % ID/g
- Drug uptake [33]: 0.245 % ID/g
- Drug uptake [34]: 0.262 % ID/g
- Drug uptake [35]: 0.293 % ID/g
- Drug uptake [36]: 0.265 % ID/g
- Drug uptake [37]: 0.272 % ID/g
- Drug uptake [38]: 0.404 % ID/g
- Drug uptake [39]: 1.02 % ID/g
- Drug uptake [40]: 0.577 % ID/g
- Drug uptake [41]: 0.637 % ID/g
- Drug uptake [42]: 0.6 % ID/g
- Drug uptake [43]: 0.562 % ID/g
- Drug uptake [44]: 0.596 % ID/g
- Drug uptake [45]: Active
- Drug uptake [46]: Active
- Ratio [47]: 2.2
- Ki [48]: 992 nM
- Ki [49]: 0.78 nM
- Ki [50]: 11400 nM
- Ratio [51]: > 2.5
